The text below walks through data of ChEMBL document CHEMBL1687868, “Bioactive compounds from the fern Lepisorus contortus” (J Nat Prod, 2011).

The target in series [1] is T1, Prostaglandin G/H synthase 1 (Ovis aries) (UniProt P05979).
T1 sequence (whole entry): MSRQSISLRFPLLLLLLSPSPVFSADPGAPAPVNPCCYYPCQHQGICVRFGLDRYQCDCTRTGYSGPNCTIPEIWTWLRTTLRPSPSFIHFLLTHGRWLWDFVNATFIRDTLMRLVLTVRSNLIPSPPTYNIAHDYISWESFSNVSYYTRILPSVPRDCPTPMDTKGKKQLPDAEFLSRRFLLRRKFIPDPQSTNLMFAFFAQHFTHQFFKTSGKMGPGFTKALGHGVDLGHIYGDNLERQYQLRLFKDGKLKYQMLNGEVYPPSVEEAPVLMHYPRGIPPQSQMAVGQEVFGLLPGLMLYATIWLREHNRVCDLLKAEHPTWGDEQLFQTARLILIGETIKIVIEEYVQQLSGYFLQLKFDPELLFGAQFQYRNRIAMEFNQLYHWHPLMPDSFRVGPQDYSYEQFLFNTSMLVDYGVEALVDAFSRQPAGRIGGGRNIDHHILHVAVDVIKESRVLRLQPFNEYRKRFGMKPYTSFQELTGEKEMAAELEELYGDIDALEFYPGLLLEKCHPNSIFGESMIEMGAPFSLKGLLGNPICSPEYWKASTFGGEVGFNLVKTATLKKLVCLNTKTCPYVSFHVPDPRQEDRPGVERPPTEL
As to the kind of experiment: Inhibition of ovine COX1 assessed as PGE2 formation at 10 ug/ml by LC-MS-MS analysis. The method, boiled down:
(§1)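 COX-1 (ovine) or COX-2 (human), 0.2 µg, activated in Tris-HCl pH 8.0 with hematin (1 µM final) and L-epinephrine (2 mM final). Test solution preincubated 10 min at 37 °C. Reaction started with arachidonic acid (5 µM final), stopped with HCl after 2 min. d4-PGE2 added as internal standard and PGE2 extracted with […] for LC-MS.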

Series [2] can be described thus: Cytotoxicity against mouse Hepa-1c1c7 cells assessed as cell growth inhibition at 20 ug/ml after 72 hrs by sulforhodamine B assay. Format: cell-based. To be noted: hepa-1c1c7, 72 h. The method, boiled down:
(§2)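 Cells held in medium with 10% heat-inactivated FBS and penicillin/streptomycin/amphotericin B (Hepa1c1c7 in α-MEM; MCF-7 in MEME plus 10 mg/L insulin). Samples added in triplicate, 37 °C, 5% CO2, 72 h. Cells fixed with cold 20% TCA at 4 °C for 30 min, stained with 0.4% sulforhodamine B, dye dissolved in 10 mM Tris pH 10, OD read at 515 nm. Growth given as % of 10% aqueous DMSO control.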

Series [3] has as its target T2, Prostaglandin G/H synthase 2 (Homo sapiens) (UniProt P35354).
T2 sequence (whole entry): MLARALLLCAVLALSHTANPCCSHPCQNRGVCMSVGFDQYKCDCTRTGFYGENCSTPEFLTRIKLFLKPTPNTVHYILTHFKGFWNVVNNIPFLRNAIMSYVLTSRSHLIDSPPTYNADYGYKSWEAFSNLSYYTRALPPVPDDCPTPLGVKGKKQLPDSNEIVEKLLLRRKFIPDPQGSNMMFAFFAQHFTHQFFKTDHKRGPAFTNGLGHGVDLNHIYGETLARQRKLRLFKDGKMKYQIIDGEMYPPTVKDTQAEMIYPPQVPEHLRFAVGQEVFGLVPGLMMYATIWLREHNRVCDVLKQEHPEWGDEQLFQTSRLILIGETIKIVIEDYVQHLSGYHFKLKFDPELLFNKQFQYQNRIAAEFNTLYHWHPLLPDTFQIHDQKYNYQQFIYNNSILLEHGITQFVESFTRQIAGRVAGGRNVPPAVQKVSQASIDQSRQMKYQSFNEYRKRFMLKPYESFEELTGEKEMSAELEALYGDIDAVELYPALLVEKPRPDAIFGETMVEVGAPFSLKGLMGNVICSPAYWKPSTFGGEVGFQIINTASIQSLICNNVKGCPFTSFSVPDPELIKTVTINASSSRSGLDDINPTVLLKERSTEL
Briefly: Inhibition of human COX2 assessed as PGE2 formation at 10 ug/ml by LC-MS-MS analysis. A digest of the protocol: as §1

Series [4] has as its system RAW264.7. As to the kind of experiment: Inhibition of NO production in mouse RAW264.7 cells at 20 ug/ml after 30 mins by Griess assay. Format: functional, cell-based. The conditions noted are these: in the assay text read “after 24 hrs” for “after 30 mins”. The method, boiled down: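 RAW 264.7 cells plated for 24 h. Compound in phenol red-free DMEM added 30 min before LPS (1 µg/mL), then 24 h incubation. Nitrite measured with Griess reagent (1% sulfanilamide, 0.1% N-(1-naphthyl)ethylenediamine in 2.5% H3PO4) at 540 nm, against an NaNO2 standard curve.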

Series [5] has as its system MCF7. As to the kind of experiment: Cytotoxicity against human MCF7 cells assessed as cell growth inhibition at 20 ug/ml after 72 hrs by sulforhodamine B assay. The format is functional, cell-based. The method, boiled down:
as §2

For series [6], the target named is T3, Aromatase (Homo sapiens, UniProt P11511).
T3 sequence (P11511 whole entry): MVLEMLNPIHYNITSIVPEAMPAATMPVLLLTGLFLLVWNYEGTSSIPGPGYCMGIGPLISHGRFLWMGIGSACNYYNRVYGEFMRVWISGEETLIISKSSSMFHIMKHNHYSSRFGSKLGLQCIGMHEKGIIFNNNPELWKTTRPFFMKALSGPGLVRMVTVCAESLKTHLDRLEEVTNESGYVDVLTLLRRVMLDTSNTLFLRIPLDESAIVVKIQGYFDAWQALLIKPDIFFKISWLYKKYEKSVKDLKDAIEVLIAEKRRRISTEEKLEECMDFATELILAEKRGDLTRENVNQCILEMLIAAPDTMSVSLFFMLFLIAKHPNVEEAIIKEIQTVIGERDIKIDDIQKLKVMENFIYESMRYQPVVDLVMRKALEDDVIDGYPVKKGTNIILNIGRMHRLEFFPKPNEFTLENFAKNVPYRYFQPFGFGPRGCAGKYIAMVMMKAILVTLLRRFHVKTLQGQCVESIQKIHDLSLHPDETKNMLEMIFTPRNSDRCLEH
As to the kind of experiment: Inhibition of aromatase preincubated with 2.6 mM NADP+ for 10 mins before substrate addition measured after 30 mins by fluorescence assay. The method, boiled down:
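Compounds preincubated 10 min at 37 °C with NADPH-regenerating system (2.6 mM NADP+, 7.6 mM glucose 6-phosphate, G6PDH, MgCl2, albumin; 50 mM K phosphate pH 7.4). CYP19 with 0.4 µM dibenzylfluorescein then added for 30 min at 37 °C. Stopped with 2 N NaOH and held a further 2 h at 37 °C. Fluorescence read at ex 485/em 530. Five concentrations; three independent experiments in duplicate.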

The source made the active and inactive calls. No cut-off for these calls is given here.

In the case of `COc1c(-c2ccc(O)cc2)oc2cc(O[C@@H]3O[C@H](CO[C@@H]4O[C@@H](C)[C@H](O)[C@@H](O)[C@H]4O)[C@@H](O)[C@H](O)[C@H]3O)cc(O)c2c1=O`, the inhibition entry in series [1], in series [3] and in series [4] was “inactive” in each case. For the same compound, the Activity entry was “Non-toxic” in series [2] and “Not toxic” in series [5].

With `O=C(/C=C/c1ccc(O)c(O)c1)O[C@H]1[C@H](O)[C@@H](O[C@@H]2OC[C@](O)(CO)[C@H]2O)[C@H](OCCc2ccc(O)cc2)O[C@@H]1CO`, the inhibition entry in series [1], in series [3] and in series [4] was “inactive” each time. Besides, the Activity result was “Non-toxic” in series [2] and “Not toxic” in series [5]. In series [6], this compound displayed an IC50 of 30.7 µM.

On to `COc1c(-c2ccc(O)cc2)oc2cc(O[C@@H]3O[C@H](CO[C@@H]4O[C@@H](CO)[C@H](O)[C@H]4O)[C@@H](O)[C@H](O)[C@H]3O)cc(O)c2c1=O`, for which the inhibition entry in series [1], in series [3] and in series [4] was “inactive” in each case. Further, the Activity entry in series [2] is “Non-toxic”; in series [5], “Not toxic”.

In the case of `COc1c(-c2ccc(O)c(O)c2)oc2cc(O[C@@H]3O[C@H](CO)[C@@H](O)[C@H](O)[C@H]3O)cc(O)c2c1=O` [TRANSILIN], the inhibition entry in series [1], in series [3] and in series [4] was “inactive” each time. In addition, the values for the Activity result in series [2] and in series [5] were “Non-toxic” and “Not toxic”, respectively.

Consider `O=C(/C=C/c1ccc(O)c(O)c1)O[C@H]1[C@H](O)[C@@H](CO)O[C@@H](OCCc2ccc(O)cc2)[C@@H]1O[C@@H]1OC[C@](O)(CO)[C@H]1O`, for which the inhibition result in series [1], in series [3] and in series [4] was “inactive” in each case. Besides, the results for the Activity entry in series [2] and in series [5] were “Non-toxic” and “Not toxic”, respectively.

In the case of `O=C(/C=C/c1ccc(O)c(O)c1)OC[C@H]1O[C@@H](OCCc2ccc(O)c(O)c2)[C@H](O)[C@@H](O)[C@@H]1O` [CALCEOLARIOSIDE B], the inhibition result in series [1], in series [3] and in series [4] was “inactive” throughout. Also, the figures for the Activity entry in series [2] and in series [5] were “Non-toxic” and “Not toxic”, respectively. The compound also showed an IC50 in series [6] of 35.3 µM.

Turning to `O=C(/C=C/c1ccc(O)c(O)c1)O[C@H]1[C@H](O)[C@@H](O[C@@H]2OC[C@](O)(CO)[C@H]2O)[C@H](OCCc2ccc(O)c(O)c2)O[C@@H]1CO` [FUCATOSIDE A], the inhibition entry in series [1], in series [3] and in series [4] was “inactive” throughout. Also, the Activity result in series [2] is “Non-toxic”; in series [5] it was “Not toxic”.

As to `COc1c(-c2ccc(O)c(O)c2)oc2cc(O[C@@H]3O[C@H](CO[C@@H]4O[C@@H](C)[C@H](O)[C@@H](O)[C@H]4O)[C@@H](O)[C@H](O)[C@H]3O)cc(O)c2c1=O`, the inhibition result in series [1], in series [3] and in series [4] was “inactive” each time. Also, the Activity result was “Non-toxic” in series [2] and “Not toxic” in series [5].

`O=c1c(O[C@@H]2O[C@H](CO)[C@@H](O)[C@H](O)[C@H]2O)c(-c2ccc(O)c(O)c2)oc2cc(O)cc(O)c12` [ISOQUERCETIN]: the inhibition result in series [1], in series [3] and in series [4] was “inactive” each time. Moreover, the Activity entry was “Non-toxic” in series [2] and “Not toxic” in series [5].

For `O=c1ccn([C@@H]2O[C@H](CO)[C@@H](O)[C@@H]2O)c(=O)[nH]1` [ARAURIDINE], the inhibition result in series [1], in series [3] and in series [4] was “inactive” throughout. Further, the Activity entry in series [2] was “Non-toxic”; in series [5], “Not toxic”.

Turning to `OC[C@H]1O[C@@H](OCCc2ccc(O)c(O)c2)[C@H](O)[C@@H](O)[C@@H]1O`, the inhibition entry in series [1], in series [3] and in series [4] was “inactive” throughout. In addition, the results for the Activity entry in series [2] and in series [5] were “Non-toxic” and “Not toxic”, respectively.

As to `O=C(/C=C/c1ccc(O)c(O)c1)OC[C@H]1O[C@@H](OCCc2ccc(O)c(O)c2)[C@H](O[C@@H]2OC[C@](O)(CO)[C@H]2O)[C@@H](O)[C@@H]1O`, the inhibition entry in series [1], in series [3] and in series [4] was “inactive” throughout. Further, the Activity entry in series [2] was “Non-toxic”; in series [5], “Not toxic”. The compound also had a 50% inhibitory concentration (IC50) in series [6] of 32.3 µM.

With `COc1cc([C@@H](O)[C@@H](CO)Oc2ccc(/C=C/CO)cc2OC)ccc1O` (relative stereo), the inhibition entry in series [1], in series [3] and in series [4] was “inactive” each time. Further, the Activity result in series [2] is “Non-toxic”; in series [5] it was “Not toxic”.

Turning to `O=C(/C=C/c1ccc(O)c(O)c1)O[C@H]1[C@H](O)[C@@H](CO)O[C@@H](OCCc2ccc(O)c(O)c2)[C@@H]1O[C@@H]1OC[C@](O)(CO)[C@H]1O`, the inhibition result in series [1], in series [3] and in series [4] was “inactive” throughout. Moreover, the Activity result in series [2] was “Non-toxic”; in series [5], “Not toxic”. In series [6], this compound displayed an IC50 of 26.8 µM.

For `COc1c(-c2ccc(O)cc2)oc2cc(O[C@@H]3O[C@H](CO)[C@@H](O)[C@H](O)[C@H]3O)cc(O)c2c1=O`, the inhibition entry in series [1], in series [3] and in series [4] was “inactive” each time. The Activity entry in series [2] is “Non-toxic”; in series [5], “Not toxic”.
